Results as given in ChEMBL document CHEMBL5724801, “EUbOPEN Chemogenomics Library - Multiplex” (2024).
Where “and” joins values, the source holds several entries; their conditions need not be identical. Equal values may be shown once.

System: Fibroblast
Assay: Multiplex assay against human fibroblast
Format: toxicity, cell-based
How it was run: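 Live cells were stained at seeding with Hoechst33342, BioTracker Green Microtubule Cytoskeleton Dye, MitoTracker Red and Annexin V Alexa Fluor 680. Following compound addition, they were imaged on a CQ1 microscope at 37°C and 5% CO2 and gated by CellPathfinder machine learning into Hoechst high-intensity objects or normal cells, with normal cells split into healthy, pyknosed or fragmented nuclei and pyknosed cells into mitotic or apoptotic. Tubulin, mitochondrial-mass and membrane-permeability phenotypes are per cents of healthy-nucleus cells.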

[1] = 12 h, 1 µM, compound concentration 1 uM
[2] = 12 h, 10 µM, compound concentration 10 uM
[3] = 24 h, 1 µM, compound concentration 1 uM
[4] = 24 h, 10 µM, compound concentration 10 uM
[5] = 48 h, 1 µM, compound concentration 1 uM
[6] = 48 h, 10 µM, compound concentration 10 uM

## C[C@H]1[C@H]2CC[C@H]3[C@@H]4CC=C5C[C@@H](N(C)C)CC[C@]5(C)[C@H]4CC[C@]23CN1C [CONESSINE]
[1]
  Population Apoptotic (%): 45% and 29%
  Population Fragmented Nuclei (%): 15% and 33%
  Population Healthy Nuclei (%): 73% and 41%
  Population Hoechst High Intensity Objects (%): 1% and 2%
  Population Membrane Permeable-Phenotype (%): 0% and 7%
  Population Mitochondria Different-Phenotype (%): 8% and 2%
  Population Mitotic Cells (%): 55% and 70%
  Population Normal (%): 98% and 97%
  Population Pyknosed Nuclei (%): 11% and 24%
  Population Tubulin-Different-Phenotype (%): 19% and 46%
  Total Cell Count: 174 and 101
[2]
  Population Apoptotic (%): 37% and 43%
  Population Fragmented Nuclei (%): 26%
  Population Healthy Nuclei (%): 60% and 45%
  Population Hoechst High Intensity Objects (%): 3%
  Population Membrane Permeable-Phenotype (%): 5% and 8%
  Population Mitochondria Different-Phenotype (%): 10% and 4%
  Population Mitotic Cells (%): 62% and 56%
  Population Normal (%): 96%
  Population Pyknosed Nuclei (%): 13% and 28%
  Population Tubulin-Different-Phenotype (%): 32% and 58%
  Total Cell Count: 189 and 110
[3]
  Population Apoptotic (%): 43% and 40%
  Population Fragmented Nuclei (%): 13% and 27%
  Population Healthy Nuclei (%): 73% and 48%
  Population Hoechst High Intensity Objects (%): 2% and 4%
  Population Mitochondria Different-Phenotype (%): 4% and 6%
  Population Mitotic Cells (%): 56% and 59%
  Population Normal (%): 97% and 95%
  Population Pyknosed Nuclei (%): 13% and 24%
  Population Tubulin-Different-Phenotype (%): 22% and 61%
  Total Cell Count: 175 and 95
[4]
  Population Apoptotic (%): 64% and 36%
  Population Fragmented Nuclei (%): 28%
  Population Healthy Nuclei (%): 61% and 39%
  Population Hoechst High Intensity Objects (%): 3% and 2%
  Population Membrane Permeable-Phenotype (%): 1% and 7%
  Population Mitochondria Different-Phenotype (%): 7%
  Population Mitotic Cells (%): 35% and 63%
  Population Normal (%): 96% and 97%
  Population Tubulin-Different-Phenotype (%): 27% and 60%
  Total Cell Count: 190 and 106
[5]
  Population Apoptotic (%): 50% and 47%
  Population Fragmented Nuclei (%): 17% and 37%
  Population Healthy Nuclei (%): 73% and 45%
  Population Hoechst High Intensity Objects (%): 5% and 0%
  Population Membrane Permeable-Phenotype (%): 0% and 17%
  Population Mitochondria Different-Phenotype (%): 3% and 8%
  Population Mitotic Cells (%): 50% and 52%
  Population Normal (%): 94% and 99%
  Population Pyknosed Nuclei (%): 9% and 16%
  Population Tubulin-Different-Phenotype (%): 27% and 63%
  Total Cell Count: 178 and 104
[6]
  Population Apoptotic (%): 66% and 27%
  Population Fragmented Nuclei (%): 26% and 29%
  Population Healthy Nuclei (%): 62% and 48%
  Population Hoechst High Intensity Objects (%): 6% and 2%
  Population Membrane Permeable-Phenotype (%): 0% and 8%
  Population Mitochondria Different-Phenotype (%): 4% and 6%
  Population Mitotic Cells (%): 33% and 72%
  Population Normal (%): 93% and 97%
  Population Pyknosed Nuclei (%): 10% and 22%
  Population Tubulin-Different-Phenotype (%): 25% and 62%
  Total Cell Count: 190 and 102

## Clc1ccccc1C(c1ccccc1)(c1ccccc1)n1cccn1
[1]
  Population Apoptotic (%): 14.29% and 24%
  Population Healthy Nuclei (%): 59.04% and 80.46%
  Population Hoechst High Intensity Objects (%): 0%
  Population Membrane Permeable-Phenotype (%): 4.08% and 0.71%
  Population Mitochondria Different-Phenotype (%): 5.1% and 12.14%
  Population Mitotic Cells (%): 85.71% and 76%
  Population Normal (%): 100%
  Population Pyknosed Nuclei (%): 25.3% and 14.37%
  Total Cell Count: 166 and 174
[2]
  Population Apoptotic (%): 9.84% and 23.44%
  Population Fragmented Nuclei (%): 9.09% and 6.46%
  Population Healthy Nuclei (%): 63.18% and 69.2%
  Population Hoechst High Intensity Objects (%): 0%
  Population Membrane Permeable-Phenotype (%): 9.35% and 3.85%
  Population Mitochondria Different-Phenotype (%): 14.39% and 16.48%
  Population Mitotic Cells (%): 90.16% and 76.56%
  Population Normal (%): 100%
  Population Pyknosed Nuclei (%): 27.73% and 24.33%
  Population Tubulin-Different-Phenotype (%): 30.22% and 45.6%
  Total Cell Count: 220 and 263
[3]
  Population Fragmented Nuclei (%): 12.05% and 9.29%
  Population Healthy Nuclei (%): 71.08% and 85.25%
  Population Hoechst High Intensity Objects (%): 0%
  Population Membrane Permeable-Phenotype (%): 4.24% and 2.56%
  Population Mitochondria Different-Phenotype (%): 3.39% and 8.97%
  Population Mitotic Cells (%): 96.43% and 60%
  Population Normal (%): 100%
  Population Tubulin-Different-Phenotype (%): 10.17% and 21.15%
  Total Cell Count: 166 and 183
[4]
  Population Apoptotic (%): 13.04% and 31.25%
  Population Healthy Nuclei (%): 67.26% and 79.55%
  Population Hoechst High Intensity Objects (%): 0%
  Population Membrane Permeable-Phenotype (%): 9.87% and 0.95%
  Population Mitochondria Different-Phenotype (%): 7.24% and 10.95%
  Population Mitotic Cells (%): 86.96% and 68.75%
  Population Normal (%): 100%
  Population Pyknosed Nuclei (%): 20.35% and 18.18%
  Population Tubulin-Different-Phenotype (%): 45.39% and 44.29%
  Total Cell Count: 226 and 264
[5]
  Population Apoptotic (%): 40% and 22.22%
  Population Fragmented Nuclei (%): 11.92% and 7.69%
  Population Healthy Nuclei (%): 82.9% and 87.69%
  Population Hoechst High Intensity Objects (%): 0%
  Population Membrane Permeable-Phenotype (%): 0.62% and 0.58%
  Population Mitochondria Different-Phenotype (%): 11.25% and 3.51%
  Population Mitotic Cells (%): 60% and 77.78%
  Population Normal (%): 100%
  Population Pyknosed Nuclei (%): 5.18% and 4.62%
  Total Cell Count: 193 and 195
[6]
  Population Apoptotic (%): 30.77% and 42.86%
  Population Fragmented Nuclei (%): 9.35% and 4.71%
  Population Healthy Nuclei (%): 85.37% and 89.8%
  Population Hoechst High Intensity Objects (%): 0%
  Population Membrane Permeable-Phenotype (%): 1.9% and 3.49%
  Population Mitochondria Different-Phenotype (%): 13.33% and 6.11%
  Population Mitotic Cells (%): 69.23% and 57.14%
  Population Normal (%): 100%
  Population Pyknosed Nuclei (%): 5.28% and 5.49%
  Population Tubulin-Different-Phenotype (%): 14.76% and 36.24%
  Total Cell Count: 246 and 255
